Assay results: ChEMBL document CHEMBL2331496 (Eur J Med Chem, 2013)
Activity calls are given as the source filed them. The calls are words filed in the database; no cut-off is given here.

Columns and labels:
[1] = test system: Human immunodeficiency virus 1; assay: Antiviral activity against HIV1 NL4.3 infected in 293T cells assessed as acentric core at 5 ug/ml after 2 days by electron microscopic analysis; type: functional, organism-based
[2] = Cytotoxicity against human MAGIC-5B cells after 48 hrs by MTT assay; type: cell-based
[3] = Selectivity index, ratio of CC50 for human MAGIC-5B cells to IC50 for HIV1 NL4.3; type: functional
[4] = test system: 293T; assay: Inhibition of HIV1 NL4.3 CA-SP1 cleavage infected in 293T cells after 2 days by Western blot analysis; type: cell-based; conditions: Human immunodeficiency virus 1
[5] = test system: Human immunodeficiency virus 1; assay: Antiviral activity against HIV1 NL4.3 infected in 293T cells assessed as aberrant core at 5 ug/ml after 2 days by electron microscopic analysis; type: functional, organism-based
[6] = test system: Human immunodeficiency virus 1; assay: Antiviral activity against HIV1 NL4.3 infected in 293T cells assessed as spherical core at 5 ug/ml after 2 days by electron microscopic analysis; type: functional, organism-based
[7] = test system: Human immunodeficiency virus 1; assay: Antiviral activity against HIV1 NL4.3 infected in MAGIC-5B cells after 48 hrs by beta-galactosidase reporter gene assay; type: functional, organism-based; conditions: Human immunodeficiency virus 1, NL4.3, 48 h
Summary of the method: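 MAGIC-5B indicator cells (beta-galactosidase under the HIV-1 LTR), 8×10^4 per well, were exposed to these supernatants. After 48 h, ONPG hydrolysis was read in lysates and normalised to total protein.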

[8] = test system: Human immunodeficiency virus; assay: Antiviral activity against HIV infected in H9 cells; type: functional, organism-based; conditions: Human immunodeficiency virus 1, H9
[9] = Ratio of compound selectivity index to bevirimat selectivity index for HIV1 NL4.3 over human MAGIC-5B cells
[10] = test system: Human immunodeficiency virus 1; assay: Binding affinity to HIV1 NL4.3 CA-SP1 at 550 uM by chemical shift pertubation NMR analysis
Summary of the method: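 2D 1H-1H NOESY of CA-SP1-NC peptide (250 uM) with and without ligand (550 uM). pH 3.8 in H2O/TFE 70/30 (to prevent aggregation) with 1% DMSO-d6. Spectral width 5296.6 Hz, excitation-sculpting water suppression, 250 ms NOE mixing time. Chemical-shift perturbation of the wild-type junction plotted per residue.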

Row | Compound | Activity [1] | CC50 at 48 h [2] | Ratio CC50/IC50 [3] | inhibition [4] | Activity [5] | Activity [6] | IC50 [7] | EC50 [8] | Ratio [9] | Activity [10]
1 | C=C(C)[C@@H]1CC[C@]2(C(=O)O)CC[C@]3(C)[C@H](CC[C@@H]4[C@@]5(C)CC[C@H](O)C(C)(C)[C@@H]5CC[C@]43C)[C@@H]12 [BETULINIC ACID] | inactive | 4.52 µM | 0.85 | inactive | inactive | inactive | 5.32 µM | – | – | –
2 | C=C(C)[C@@H]1CC[C@]2(C(=O)N[C@@H](CCCCNC(=O)OC(C)(C)C)C(=O)O)CC[C@]3(C)[C@H](CC[C@@H]4[C@@]5(C)CC[C@H](OC(=O)CC(C)(C)C(=O)O)C(C)(C)[C@@H]5CC[C@]43C)[C@@H]12 | Active | 33.9 µM | 199.41 | Active | Active | Active | 0.17 µM | – | – | –
3 | C=C(C)[C@@H]1CC[C@]2(C(=O)O)CC[C@]3(C)[C@H](CC[C@@H]4[C@@]5(C)CC[C@H](OC(=O)CC(C)(C)C(=O)O)C(C)(C)[C@@H]5CC[C@]43C)[C@@H]12 [BEVIRIMAT] | Active | – | – | Active | Active | Active | – | > 0.00035 µM | – | –
4 | C=C(C)[C@@H]1CC[C@]2(C(=O)N[C@@H](CCCCN)C(=O)O)CC[C@]3(C)[C@H](CC[C@@H]4[C@@]5(C)CC[C@H](OC(=O)CC(C)(C)C(=O)O)C(C)(C)[C@@H]5CC[C@]43C)[C@@H]12 | inactive | 48.7 µM | 11.24 | inactive | inactive | inactive | 4.33 µM | – | – | –
5 | C=C(C)[C@@H]1CC[C@]2(C(=O)NCCN)CC[C@]3(C)[C@H](CC[C@@H]4[C@@]5(C)CC[C@H](OC(=O)CC(C)(C)C(=O)O)C(C)(C)[C@@H]5CC[C@]43C)[C@@H]12 | Active | 33.9 µM | 2118.75 | Active | Active | Active | 0.016 µM | – | 2 | Active
6 | C=C(C)[C@@H]1CC[C@]2(C(=O)NCC(=O)O)CC[C@]3(C)[C@H](CC[C@@H]4[C@@]5(C)CC[C@H](OC(=O)CC(C)(C)C(=O)O)C(C)(C)[C@@H]5CC[C@]43C)[C@@H]12 | Active | 49.5 µM | 309.37 | Active | Active | Active | 0.16 µM | – | – | –
7 | C=C(C)[C@@H]1CC[C@]2(C(=O)NCCC(=O)O)CC[C@]3(C)[C@H](CC[C@@H]4[C@@]5(C)CC[C@H](OC(=O)CC(C)(C)C(=O)O)C(C)(C)[C@@H]5CC[C@]43C)[C@@H]12 | Active | 48.5 µM | 411.01 | Active | Active | Active | 0.118 µM | – | – | –
